Screens from PubChem BioAssay.
Compounds with a hit are over-represented: about 4.7% of the library has one in this group of screens.
FXN GAA850 act – activators of GAA850 frataxin (FXN) promoter; AID 540364; HEK293 lucGAA850 FXN promoter luciferase reporter, 24 h; percent of 10 µM SAHA response; activation, % at 6 µM; 360,000 compounds, 0.56% hits;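 active = activation above the average of all compounds screened plus 3 SD, cutoff fixed separately per campaign, cut at about 7.5% in these data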
MC4R barr agon – human MC4R agonism via beta-arrestin | P32245 | U2OS MC4R beta-arrestin complementation, luminescence; percent of melanotan II response, DMSO zero | activation, % at 8.9 µM | 360,000 compounds, 0.98% hits;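 active = activation above a per-plate cutoff, the mean activation of sample wells on that plate plus 3 SD, cut at about 8% in these data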
AHR activator – human AHR activation; P35869; AHR-responsive luciferase reporter cells, luminescence; activation, % at 5 µM; 320,000 compounds, 2.5% hits; in the data active = activation above about 47%
Target sequence (P35869 whole entry, looked up): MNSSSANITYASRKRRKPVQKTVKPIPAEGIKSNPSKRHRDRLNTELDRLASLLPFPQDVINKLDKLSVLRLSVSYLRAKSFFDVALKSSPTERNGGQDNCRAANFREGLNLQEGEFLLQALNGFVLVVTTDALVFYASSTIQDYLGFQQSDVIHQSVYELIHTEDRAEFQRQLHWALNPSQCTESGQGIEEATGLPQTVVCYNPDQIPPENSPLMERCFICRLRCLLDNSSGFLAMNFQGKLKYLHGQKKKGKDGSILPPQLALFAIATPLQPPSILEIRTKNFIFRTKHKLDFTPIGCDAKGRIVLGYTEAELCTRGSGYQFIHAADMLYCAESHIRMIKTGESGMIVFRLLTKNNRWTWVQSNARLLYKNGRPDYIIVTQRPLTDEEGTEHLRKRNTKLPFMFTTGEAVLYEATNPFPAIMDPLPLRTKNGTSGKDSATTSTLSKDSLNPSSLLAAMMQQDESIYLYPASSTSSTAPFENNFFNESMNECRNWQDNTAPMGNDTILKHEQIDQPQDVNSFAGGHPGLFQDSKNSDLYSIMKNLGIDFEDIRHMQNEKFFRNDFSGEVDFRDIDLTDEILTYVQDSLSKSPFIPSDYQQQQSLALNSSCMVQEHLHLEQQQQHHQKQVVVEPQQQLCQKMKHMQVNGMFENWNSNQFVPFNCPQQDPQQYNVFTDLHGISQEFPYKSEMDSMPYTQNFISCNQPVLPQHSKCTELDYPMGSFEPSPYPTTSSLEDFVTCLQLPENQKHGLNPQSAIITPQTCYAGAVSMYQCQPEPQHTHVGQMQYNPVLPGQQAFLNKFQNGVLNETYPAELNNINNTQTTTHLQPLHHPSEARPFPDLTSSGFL
MC4R antag cAMP – blocks human MC4R cAMP signaling; P32245; MC4R-expressing cells, MTII-stimulated cAMP, LANCE TR-FRET; inhibition, % at 6.5 µM; 360,000 compounds, 0.48% hits;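 active = inhibition above its plate's cutoff, the mean of tested wells on that plate plus 3 SD, cut at about 29% in these data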
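Material: U2OS-MC4R stable cell line | Reagent: Melanotan II challenge after compound preincubation | Doses: One concentration, 6.5 µM nominal | Incubation: 30-min compound preincubation, 1-h Melanotan II challenge, 1-h detection, room temperature | Signal: TR-FRET cAMP assay | Replicates: One well per compound, no replicates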
m5-HT2A agonist – agonists of mouse serotonin 5-HT2A receptor (HTR2A). P35363. CHO-K1 mHTR2A beta-arrestin complementation, luminescence; percent of 30 µM serotonin response. activation, % at 7.6 µM. 360,000 compounds, 0.66% hits. AID 624169;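 active = activation above a run cutoff, the mean activation of all tested compounds plus 3 SD, cut at about 14% in these data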
MC4R barr ag – human MC4R beta-arrestin agonism confirmation; activation, % at 8.9 µM; shares compounds with MC4R barr agon; 2,400 compounds, 31% hits; U2OS MC4R beta-arrestin recruitment, luminescence; scaled DMSO 0%, Melanotan II 100%;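 active = mean activation across replicates above the hit cutoff set in the earlier primary screen, cut at about 8% in these data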
MOR DOR agonist – OPRM1-OPRD1 heterodimer agonism counter-screen | shares compounds with MC4R barr agon | U2OS PathHunter beta-arrestin, beta-gal luminescence; percent of deltorphin B response, DMSO zero | activation, % at 9.2 µM | 2,400 compounds, 5.8% hits | AID 602194;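 active = mean activation across replicates exceeds the hit threshold derived in the earlier primary screen, cut at about 18% in these data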
Each line names hits and unclear results; the compound was inactive in the other large screens (follow-up assays come after a bar, where shown).

N#Cc1c(N)c(C#N)c(-c2ccc3c(c2)OCO3)c2c1CCCC2	MC4R barr agon 10 | MC4R barr ag inactive | MOR DOR agonist inactive
Cc1ccc(OC(=O)c2cccc([N+](=O)[O-])c2)c(-n2nc3ccccc3n2)c1	MC4R barr agon 14 | MC4R barr ag inactive | MOR DOR agonist inactive
O=C(Nc1ccc2c(c1)OCO2)c1cc2n(n1)C(C(F)(F)F)CC(c1ccccc1)N2 (stereo not drawn)	MC4R barr agon 15 | MC4R barr ag inactive | MOR DOR agonist inactive
COc1cccc(C(=O)NCc2ccc(-c3nc4ccccc4s3)cc2)c1	MC4R barr agon 30.0 | MC4R barr ag inactive | MOR DOR agonist inactive
O=C(N=Nc1c(O)n(Cc2ccccc2)c2ccccc12)c1cc2ccccc2cc1O	MC4R barr agon 15.7 | MC4R barr ag 18.8 | MOR DOR agonist inactive
O=C(CSc1nc2ccccc2s1)CSc1nc2ccccc2s1	MC4R barr agon 15 | MC4R barr ag inactive | MOR DOR agonist inactive
CCOC(=O)N1CCN(C(=O)C[C@@H]2C[C@@]3(C(=O)OC)CC(C)(C)CC=C3N(Cc3cccc4ccccc34)C2=O)CC1	none (no result: FXN GAA850 act, MC4R barr agon, AHR activator, MC4R antag cAMP)
CN1CCc2c(C#N)c(N3CCOCC3)nc(NCC3CCCO3)c2C1 (stereo not drawn)	none
CCOCc1c(C(=O)OCC(=O)NCc2ccc(F)cc2)oc2ccccc12	MC4R barr agon 14 | MC4R barr ag inactive | MOR DOR agonist inactive
Cc1[nH]n(-c2ccccc2)c(=O)c1N=Nc1ccccc1	none
Cn1c(SCC(=O)Nc2ccc3[nH]c(=O)[nH]c3c2)nnc1-c1ccccc1	none
COc1ccc(Nc2nc(-c3ccncc3)nc3ccccc23)cc1	MC4R barr agon 19 | MC4R barr ag inactive | MOR DOR agonist inactive
Cc1cc(C)nc(SCC(=O)N(C)CC(=O)Nc2c(Cl)cccc2Cl)n1	none
COc1cccc(-c2cnc3c(NC(C)=O)cc(-c4ccc(S(C)(=O)=O)cc4)cn23)c1	MC4R barr agon 10.7 (no result: AHR activator) | MC4R barr ag 14.2 | MOR DOR agonist inactive
O=C(CSc1nnc(COc2ccc(Cl)cc2)n1Cc1ccco1)c1ccccc1F	MC4R barr agon 22 | MC4R barr ag inactive | MOR DOR agonist inactive
Cc1sc(=NC(=O)c2ccco2)n(C)c1-c1ccccc1	none
Cc1ccc(OCCNC(=O)c2ccc(COc3ccccc3)o2)cc1	none
CC1CC(C)(C)N2C(=O)C3(Nc4ccccc4S3)c3cccc1c32 (stereo not drawn)	none
CSc1ccc(/C=C/C(=O)OCC(=O)c2ccc[nH]2)cc1	MC4R barr agon 22 | MC4R barr ag inactive | MOR DOR agonist inactive
O=C(CSc1nnc(-c2cccs2)o1)N1CCOCC1	MC4R barr agon 18 (no result: AHR activator) | MC4R barr ag inactive | MOR DOR agonist inactive
Cc1ccc(C)c(OCC(=O)Nc2nonc2NC(=O)COc2cc(C)ccc2C)c1	MC4R barr agon 19.2 | MC4R barr ag inactive | MOR DOR agonist inactive
Fc1cccc(Cc2noc(CN3CCOCC3)n2)c1	none
Cc1ccc(-c2ccc(/C=N\NC(=O)C3C(=O)NCC3c3ccccc3)o2)cc1Cl (stereo not drawn)	MC4R barr agon 13 | MC4R barr ag inactive | MOR DOR agonist inactive
O=c1c(Cl)c(N/N=C/c2ccc(Br)cc2)cnn1-c1ccccc1	MC4R barr agon 15.9 | MC4R barr ag 11.7 | MOR DOR agonist inactive
Cc1ccc(CSc2nnc(SCC(=O)N/N=C/c3c[nH]c4ccccc34)s2)cc1	MC4R barr agon 12 (no result: AHR activator) | MC4R barr ag 13 | MOR DOR agonist 18
COc1ccc2nc(-c3ccccc3)nc(SC)c2c1	none (no result: AHR activator)
CCN(CC)c1nc(-c2cccc(OC)c2O)nc2ccccc12	none
Cc1ccc(N2C(=O)/C(=C/c3cccnc3)SC2=S)cc1	MC4R barr agon 15.4 | MC4R barr ag inactive | MOR DOR agonist inactive
CC(/C=N/NC(=O)c1ccc(Br)cc1)=C\c1ccccc1	MC4R barr agon 28 | MC4R barr ag inactive | MOR DOR agonist inactive
Cc1ccc(Cn2ccc(NC(=O)c3cc(-c4ccccc4)on3)n2)cc1	MC4R barr agon 11 | MC4R barr ag inactive | MOR DOR agonist inactive
COc1cccc(-c2nc(NCc3ccccc3)c3ccccc3n2)c1O	MC4R barr agon 18 | MC4R barr ag inactive | MOR DOR agonist inactive
COc1ccc(C(=O)COC(=O)c2cc(=O)[nH]c3ccccc23)c(OC)c1	MC4R barr agon 11.7 | MC4R barr ag inactive | MOR DOR agonist inactive
O=C(CSc1ccccc1F)NC(=O)c1ccc(Cl)cc1	MC4R barr agon 10 | MC4R barr ag inactive | MOR DOR agonist inactive
COc1cc(CC(=O)NCCc2ccc(OCc3ccccc3)cc2)c([N+](=O)[O-])cc1OC	MC4R barr agon 12.4 | MC4R barr ag inactive | MOR DOR agonist inactive
Nc1nc2ccc(Cl)cc2[nH]1	none (no result: AHR activator)
O=C(Nc1ccc(F)cc1)c1cc(-c2ccncc2)nc2c(Cl)cccc12	MC4R barr agon 12, AHR activator 69 | MC4R barr ag inactive | MOR DOR agonist inactive
COc1ccc([N+](=O)[O-])cc1NC(=O)c1csc(C)c1	none
COC(=O)c1c(NC(=O)CN2CCN(Cc3ccc4c(c3)OCO4)CC2)sc(C)c1C	MC4R barr agon 9.6 | MC4R barr ag inactive | MOR DOR agonist inactive
O=C(O)c1ccc2c(c1)C(=O)N(c1ccc(C(=O)OCC(=O)c3ccccc3)cc1)C2=O	none
C[C@H]1CN=C(N(C)C)N1CCCCc1ccccc1	none
Cc1nnnn1/C(=C\c1ccccc1)C(=O)OCC(=O)Nc1ccc(Cl)cc1F	MC4R barr agon 37.3 | MC4R barr ag 23.8 | MOR DOR agonist inactive
C/C(N)=C(/C#N)C(=O)COC(=O)CNS(=O)(=O)c1c(F)cccc1F	none
COCCN(C(=O)CCSc1ccc(F)cc1)c1c(N)n(Cc2ccccc2)c(=O)[nH]c1=O	none
O=C(Cn1cnc2c(NC(=O)OCc3ccccc3)ncnc21)NCCN1CCOCC1	none
COc1cccc(Nc2nc(-c3ccccc3O)nc3ccccc23)c1	MC4R barr agon 17 | MC4R barr ag inactive | MOR DOR agonist inactive
COC(=O)c1c(N(S(C)(=O)=O)S(C)(=O)=O)sc2c1CCN(c1ncc(C(F)(F)F)cc1Cl)C2	none
COc1ccc(S(=O)(=O)N2CCOC2CNC(=O)C(=O)NCCN2CCOCC2)cc1C (stereo not drawn)	none
CC1c2[nH]c3ccccc3c2CCN1C(=O)Nc1ccccc1 (stereo not drawn)	none
C=C(C)c1ccc(C(C)(C)NC(=O)N(Cc2ccccc2)Cc2ccco2)cc1	MC4R barr agon 17.3 | MC4R barr ag inactive | MOR DOR agonist inactive
